Consider 42 molecules from ChEMBL document CHEMBL2331334, “Hybrid furoxanyl N-acylhydrazone derivatives as hits for the development of neglected diseases drug candidates” (Eur J Med Chem, 2013).

In brackets after ≈: the same amount, converted by molar mass. Bounds are passed on as bounds.

For assay [1], the system named is Mycobacterium tuberculosis. In words: Antimycobacterial activity against multidrug-resistant Mycobacterium tuberculosis clinical isolate assessed as growth inhibition after 5 days by MTT assay. Format: functional. Conditions: 120 h. In a few lines: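 MTB inoculum made from 20–30-day slant growth in Tween 80/0.2% BSA, adjusted to McFarland No. 1, then diluted in 7H9GC broth (Middlebrook 7H9, glycerol, Casitone, OADC). Final inoculum about 1.2 × 10^6 CFU/mL. Compounds taken from DMSO stock to final 0.4–25 in broth, with a DMSO control. Plates run 5 days at 37 °C, then tetrazolium (MTT)–Tween 80 added for a further 24 h at 37 °C. Read-out is MIC.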
On the technique in general: Formazan colour is commonly taken as a measure of viable cells.

Assay [2] can be described thus: Selectivity index, ratio of IC50 for mouse J774.1 cells to MIC for multidrug-resistant Mycobacterium tuberculosis clinical isolate. Format: functional. In a few lines:
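Cytotoxicity: J774.1 macrophages in DMEM with 4 mM L-glutamine and 10% heat-inactivated FCS, seeded at 5 × 10^4/well, attached 48 h at 37 °C, 5% CO2. Exposed 48 h to 12.5–400.0 µM compound or vehicle. MTT at 0.1 mg/mL final for 3 h, formazan dissolved in DMSO/glycine buffer pH 10.5, A560 read. IC50 by linear regression, divided by the MIC against the same MTB strain.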

In general, MIC refers to the smallest concentration in the dilution series that meets the test's criterion for growth inhibition. As to `Cc1c(C(=O)N/N=C/c2ccc3no[n+]([O-])c3c2)no[n+]1[O-]`, the MIC in assay [1] was found to be 82.2 µM (≈ 25 µg/mL).

Take `O=C(N/N=C/c1ccc2nonc2c1)c1ccncc1`: in assay [1], the MIC was above 93.6 µM.

Regarding `Cc1c(C(=O)N/N=C/c2ccc3c(c2)OCO3)no[n+]1[O-]`, the MIC in assay [1] is above 86.2 µM.

As for `Cc1c(C(=O)N/N=C/c2c(-c3ccccc3)no[n+]2[O-])no[n+]1[O-]`, the MIC in assay [1] was above 75.8 µM.

Turning to `Cc1c(/C=N/NC(=O)c2cnn(-c3ccccc3)c2)no[n+]1[O-]`, the MIC in assay [1] is above 80.1 µM.

As to `Cc1nc2ccccn2c1C(=O)N/N=C/c1ccc2no[n+]([O-])c2c1`, the “Selectivity Index” value in assay [2] turned out to be 3.7. For the same molecule, the MIC in assay [1] is 38.6 µM (≈ 13 µg/mL).

On to `Cc1c(C(=O)N/N=C/c2ccccc2)no[n+]1[O-]`, for which, in assay [1], the MIC is above 102 µM.

As for `Cc1c(/C=N/NC(=O)c2cccnc2)no[n+]1[O-]`, the MIC in assay [1] is above 101 µM.

As to `Cc1c(C(=O)N/N=C/c2ccc(N(C)C)cc2)no[n+]1[O-]`, in assay [1], the MIC was above 86.5 µM.

Take `Cc1nc2ccccn2c1C(=O)N/N=C/c1no[n+]([O-])c1C`: the MIC in assay [1] was above 83.3 µM.

`O=C(N/N=C/c1c(-c2ccccc2)no[n+]1[O-])c1ccncc1`: the “Selectivity Index” value in assay [2] is above 40. For the same molecule, the MIC in assay [1] is 10.1 µM (≈ 3.12 µg/mL).

On to `Cc1c(C(=O)N/N=C/c2ccco2)no[n+]1[O-]`, for which the MIC in assay [1] is above 106 µM.

For the molecule `Cc1c(C(=O)N/N=C/c2ccccc2O)no[n+]1[O-]`, the MIC in assay [1] was above 95.4 µM.

For the molecule `O=C(N/N=C/c1ccc2no[n+]([O-])c2c1)c1cccnc1`, the “Selectivity Index” value in assay [2] is given as 1.4. For the same molecule, in assay [1], the minimal inhibitory concentration (MIC) came to 22.1 µM (≈ 6.26 µg/mL).

`Cc1c(/C=N/NC(=O)c2ccncc2)no[n+]1[O-]`: the MIC in assay [1] was above 25.4 µM.

Turning to `Cc1c(C(=O)N/N=C/c2ccc([N+](=O)[O-])o2)no[n+]1[O-]`, in assay [1], the MIC was determined as 44.5 µM (≈ 12.5 µg/mL).

With `Cc1[nH]cnc1C(=O)N/N=C/c1c(-c2ccccc2)no[n+]1[O-]`, the MIC in assay [1] was above 80.1 µM.

As for `NNC(=O)c1ccncc1` [ISONIAZID], the “Selectivity Index” value in assay [2] is above 9. In addition, the MIC in assay [1] is 45.6 µM (≈ 6.25 µg/mL).

With `Cc1c(C(=O)N/N=C/c2ccc(Br)cc2)no[n+]1[O-]`, in assay [1], the MIC was above 74 µM.

Consider `Cc1c(C(=O)N/N=C/c2ccccn2)no[n+]1[O-]`, for which the MIC in assay [1] was above 101 µM.

`O=C(N/N=C/c1ccc2nonc2c1)c1cccnc1`: in assay [2], the “Selectivity Index” value was found to be 5. The MIC in assay [1] turned out to be 46.8 µM (≈ 12.5 µg/mL).

For `COc1ccc(/C=N/NC(=O)c2no[n+]([O-])c2C)cc1O`, in assay [1], the MIC is above 85.6 µM.

Take `Cc1c(C(=O)N/N=C/c2ccc(C(=O)O)cc2)no[n+]1[O-]`: the MIC in assay [1] was above 86.2 µM.

With `COc1ccc(/C=N/NC(=O)c2no[n+]([O-])c2C)cc1OC`, the MIC in assay [1] was above 81.6 µM.

Take `O=C(N/N=C/c1c(-c2ccccc2)no[n+]1[O-])c1cccnc1`: in assay [2], the “Selectivity Index” value was 10. In assay [1], the MIC stood at 20.2 µM (≈ 6.25 µg/mL).

For the molecule `O=C(N/N=C/c1ccc2no[n+]([O-])c2c1)c1cnn(-c2ccccc2)c1`, the MIC in assay [1] is above 17.9 µM.

Turning to `Cc1[nH]cnc1C(=O)N/N=C/c1ccc2no[n+]([O-])c2c1`, the “Selectivity Index” value in assay [2] turned out to be 1.5. Moreover, in assay [1], the MIC came to 21.9 µM (≈ 6.27 µg/mL).

For `CC(=O)Nc1ccc(/C=N/NC(=O)c2no[n+]([O-])c2C)cc1`, the minimum inhibitory concentration (MIC) in assay [1] was above 82.5 µM.

As for `O=C(N/N=C/c1ccc2no[n+]([O-])c2c1)c1ccncc1`, in assay [2], the “Selectivity Index” value is recorded as 12. For the same molecule, the MIC in assay [1] was 11 µM (≈ 3.12 µg/mL).

For the molecule `Cc1c(C(=O)N/N=C/c2ccc(C(F)(F)F)cc2)no[n+]1[O-]`, in assay [1], the MIC is above 79.6 µM.

Turning to `Cc1c(C(=O)N/N=C/c2cccc(O)c2)no[n+]1[O-]`, the minimum inhibitory concentration (MIC) in assay [1] is above 95.4 µM.

For the molecule `Cc1c(C(=O)N/N=C/c2ccc([N+](=O)[O-])s2)no[n+]1[O-]`, the MIC in assay [1] amounted to 42.1 µM (≈ 12.5 µg/mL).

Regarding `COc1cc(/C=N/NC(=O)c2no[n+]([O-])c2C)cc(OC)c1OC`, the minimal inhibitory concentration (MIC) in assay [1] was above 74.4 µM.

With `Cc1c(C(=O)N/N=C/c2ccc([N+](=O)[O-])cc2)no[n+]1[O-]`, the MIC in assay [1] was above 85.9 µM.

For the molecule `O=C(N/N=C/c1c(-c2ccccc2)no[n+]1[O-])c1ccc2c(c1)OCO2`, the MIC in assay [1] is above 71 µM.

Regarding `Cc1nc2ccccn2c1C(=O)N/N=C/c1c(-c2ccccc2)no[n+]1[O-]`, the “Selectivity Index” value in assay [2] was 6.5. Moreover, the MIC in assay [1] is 8.6 µM (≈ 3.12 µg/mL).

As for `Cc1c(/C=N/NC(=O)c2no[n+]([O-])c2C)no[n+]1[O-]`, the minimum inhibitory concentration (MIC) in assay [1] is above 93.6 µM.

As for `O=C(N/N=C/c1c(-c2ccccc2)no[n+]1[O-])c1cnn(-c2ccccc2)c1`, in assay [1], the MIC was above 66.8 µM.

In the case of `COc1cc(/C=N/NC(=O)c2no[n+]([O-])c2C)ccc1O`, the MIC in assay [1] is above 85.6 µM.

Regarding `Cc1[nH]cnc1C(=O)N/N=C/c1no[n+]([O-])c1C`, in assay [1], the MIC was above 100 µM.

Take `O=C(N/N=C/c1ccc2no[n+]([O-])c2c1)c1ccc2c(c1)OCO2`: in assay [1], the MIC was above 76.7 µM.

For `Cc1c(/C=N/NC(=O)c2ccc3c(c2)OCO3)no[n+]1[O-]`, in assay [1], the MIC was above 86.2 µM.
